Results on nine molecules are retold here after ChEMBL document CHEMBL1142116, “Mixed lignan-neolignans from Tarenna attenuata” (J Nat Prod, 2007).

In general, pIC50 refers to −log10 of the IC50, conventionally taken in molar units.

Format in all cases: functional
For experiment [1], the system named is Radical scavenging activity. Put plainly: Antioxidant effect assessed as DPPH radical scavenging activity. An outline of the steps: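 Compound at five concentrations (0.16–100.0 µM) mixed 1:1 with 0.1 mM DPPH in EtOH, 30 min at 37 °C, absorbance at 517 nm. Scavenging % = (Acontrol − Asample)/Acontrol × 100; IC50 from concentration series.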
A general note: The DPPH test is a chemical assay of radical scavenging.

In experiment [2] the test system is PC-12. Briefly: Antioxidant effect against hydrogen peroxide-induced impairment in PC12 cells assessed as cell viability at 0.4 uM by MTT assay relative to control. The note with it: Rattus norvegicus, read-out: Activity. An outline of the steps:
(§1)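 PC12 cells seeded in RPMI 1640 with 10% newborn bovine serum; after 24 h, compound (0.4–50 µM) added together with freshly prepared H2O2 (0.2 mM final) in PBS for 1 h. Then MTT (0.5 mg/mL in PBS) for 4 h, lysis with 5% i-BuOH/10% SDS/0.004% HCl overnight, OD 570 nm; viability as % of untreated control; n = 5, mean ± SD.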
On the technique in general: Tetrazolium dyes change colour on reduction, which living cells bring about.

For experiment [3], the system named is PC-12. Put plainly: Antioxidant effect against hydrogen peroxide-induced impairment in PC12 cells assessed as cell viability at 2 uM by MTT assay relative to control. The note with it: Rattus norvegicus, read-out: Activity. Summed up: as §1
In experiment [4] the test system is PC-12. Put plainly: Antioxidant effect against hydrogen peroxide-induced impairment in PC12 cells assessed as cell viability at 10 uM by MTT assay relative to control. The note with it: Rattus norvegicus, read-out: Activity. An outline of the steps:
as §1

Experiment [5] relates to PC-12. Put plainly: Antioxidant effect against hydrogen peroxide-induced impairment in PC12 cells assessed as cell viability at 50 uM by MTT assay relative to control. The note with it: Rattus norvegicus, read-out: Activity. An outline of the steps:
as §1

pIC50: −log10 of the molar value.

`COc1cc(C(O)C(CO)Oc2c(OC)cc([C@@H]3Oc4c(OC)cc(/C=C/C=O)cc4[C@H]3CO)cc2OC)ccc1O` (stereo not given in full): in experiment [1], the pIC50 is 3.83. Moreover, in the experiment with PC-12 [2], the viability at 0.4 µM was found to be 56.9%. The viability at 2 µM with PC-12 [3] came to 56.8%. Moreover, in the experiment on PC-12 [4], the viability at 10 µM was determined as 62.6%. In addition, the viability at 50 µM in the experiment on PC-12 [5] is 64.8%.
On to `COc1cc(C(O)C(CO)Oc2c(OC)cc(C(O)C(CO)Oc3c(OC)cc([C@@H]4Oc5c(OC)cc(/C=C/C=O)cc5[C@H]4CO)cc3OC)cc2OC)ccc1O` (stereo not given in full), for which, in experiment [1], the pIC50 is 3.90. For the same molecule, the viability at 0.4 µM with PC-12 [2] amounted to 50.3%. Besides, the viability at 2 µM with PC-12 [3] turned out to be 54.7%. Further, the viability at 10 µM in the experiment with PC-12 [4] turned out to be 55.2%. Moreover, in the experiment on PC-12 [5], the viability at 50 µM amounted to 51%.
Consider `CCOC(c1ccc(O)c(OC)c1)C(O)CO` (stereo not given), for which, in experiment [1], the pIC50 is 3.88. Moreover, the viability at 0.4 µM in the experiment on PC-12 [2] turned out to be 54.1%. Besides, the viability at 2 µM in the experiment on PC-12 [3] turned out to be 54.9%. Moreover, the viability at 10 µM with PC-12 [4] was 56.8%. Moreover, the viability at 50 µM with PC-12 [5] worked out at 57.3%.
Take `COc1cc([C@H](O)[C@@H](CO)Oc2c(OC)cc([C@@H]3OC[C@@H]4[C@H]3CO[C@H]4c3cc(OC)c(O[C@H](CO)[C@@H](O)c4cc(OC)c(O)c(OC)c4)c(OC)c3)cc2OC)ccc1O`: the pIC50 in experiment [1] was 4.06. Also, the viability at 0.4 µM in the experiment with PC-12 [2] was determined as 51.9%. Besides, in the experiment with PC-12 [3], the viability at 2 µM was determined as 54.3%. Also, the viability at 10 µM with PC-12 [4] worked out at 54.7%. Also, in the experiment on PC-12 [5], the viability at 50 µM was determined as 54.1%.
The like results for `CC1=NN(c2ccccc2)C(=O)C1` [EDARAVONE] were, in that order, 4.57, 55.5%, 53.1%, 47.8% and 25.6%.
On the same counts, the results for `COc1cc(C(O)C(CO)Oc2ccc(C(O)C(CO)Oc3c(OC)cc([C@@H]4Oc5c(OC)cc(/C=C/C=O)cc5[C@H]4CO)cc3OC)cc2OC)ccc1O` (stereo not given in full) are 3.70, 52.8%, 47.9%, 64.4% and 55.9%.
The like results for `COc1cc(C(O)C(CO)Oc2c(OC)cc([C@@H]3OC[C@@H]4C(=O)OC[C@@H]43)cc2OC)ccc1O` (stereo not given in full) were, in that order, 4.14, 59.3%, 61.8%, 59.4% and 45.7%.
As to `COc1cc([C@H](O)[C@@H](CO)Oc2c(OC)cc([C@@H]3OC[C@@H]4[C@H]3CO[C@H]4c3cc(OC)c(O[C@H](CO)[C@@H](O)c4ccc(O)c(OC)c4)c(OC)c3)cc2OC)ccc1O`, the pIC50 in experiment [1] was 4.26. For the same molecule, in the experiment with PC-12 [2], the viability at 0.4 µM turned out to be 52.2%. Further, the viability at 2 µM in the experiment on PC-12 [3] was found to be 53.2%. In addition, the viability at 10 µM in the experiment with PC-12 [4] worked out at 54.3%. Also, the viability at 50 µM in the experiment on PC-12 [5] stood at 55.3%.
On the same counts, the results for `COc1cc2c(c(OC)c1O)[C@@H](CO)[C@@H](c1cc(OC)c(OC)c(OC)c1)O2` are 4.35, 61.4%, 58%, 58.2% and 55%.
